{
  "source": "ChEMBL document CHEMBL1212799",
  "about": "(2010)",
  "key": {"[1]": {"system": "Klebsiella pneumoniae", "assay": "Antibacterial activity against Klebsiella pneumoniae isolate 351 assessed as reduction of bacterial count at 8 ug/ml within 6 hrs in vitro pharmacodynamic model", "type": "functional"}, "[2]": {"system": "Klebsiella pneumoniae", "assay": "fT>MIC in Klebsiella pneumoniae isolate 328A at 2 gram for every 8 hrs administered as 3 hrs infusion measured over 16-24 hrs in in vitro pharmcodynamic model", "type": "functional", "outline": "(§1)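 Samples assayed by HPLC (linear 0.25–40 µg/ml). Time free drug stayed above the modal triplicate broth-microdilution MIC (CLSI) calculated for each 8-h interval.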"}, "[3]": {"system": "Pseudomonas aeruginosa", "assay": "Antibacterial activity against Pseudomonas aeruginosa isolate 762 assessed as reduction of bacterial count at 16 ug/ml within 6 hrs in vitro pharmacodynamic model", "type": "functional"}, "[4]": {"system": "Pseudomonas aeruginosa", "assay": "fT>MIC in Pseudomonas aeruginosa isolate 1177 at 2 gram for every 8 hrs administered as 3 hrs infusion measured over 8-16 hrs in in vitro pharmcodynamic model", "type": "functional"}, "[5]": {"system": "Pseudomonas aeruginosa", "assay": "Antibacterial activity against Pseudomonas aeruginosa isolate 896 assessed as reduction of bacterial count at 16 ug/ml within 6 hrs in vitro pharmacodynamic model", "type": "functional"}, "[6]": {"system": "Pseudomonas aeruginosa", "assay": "Antibacterial activity against Pseudomonas aeruginosa isolate 1030 in vitro pharmacodynamic model", "type": "functional", "outline": "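Simulated peak 38.4 µg/ml, trough 3.04 µg/ml. CAMHB at 37°C, 10^6 CFU/ml from overnight culture, drug started at 0.5 h. Two treated models plus one growth control. Change in log10 CFU/ml over 24 h on blood agar. Detection limit 10^1 CFU/ml.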"}, "[7]": {"system": "Klebsiella pneumoniae", "assay": "fT>MIC in Klebsiella pneumoniae isolate 375 at 2 gram for every 8 hrs administered as 3 hrs infusion over 24 hrs in in vitro pharmcodynamic model", "type": "functional"}, "[8]": {"system": "Klebsiella pneumoniae", "assay": "fT>MIC in Klebsiella pneumoniae isolate 353 at 2 gram for every 8 hrs administered as 3 hrs infusion over 24 hrs in in vitro pharmcodynamic model", "type": "functional, isoalte 353", "outline": "as §1"}, "[9]": {"system": "Pseudomonas aeruginosa", "assay": "fT>MIC in Pseudomonas aeruginosa isolate 1030 at 2 gram for every 8 hrs administered as 3 hrs infusion over 24 hrs in in vitro pharmcodynamic model", "type": "functional"}, "[10]": {"system": "Klebsiella pneumoniae", "assay": "Antibacterial activity against Klebsiella pneumoniae isolate 361 in vitro pharmacodynamic model", "type": "functional", "outline": "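Inoculum 10^6 CFU/ml; dosing began 0.5 h after inoculation. Two treated models plus one untreated control per isolate; blood-agar counts; change in log10 CFU/ml over 24 h (detection limit 10^1); drug levels checked by HPLC.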"}, "[11]": {"system": "Pseudomonas aeruginosa", "assay": "fT>MIC in Pseudomonas aeruginosa isolate 1038 at 2 gram for every 8 hrs administered as 3 hrs infusion over 24 hrs in in vitro pharmcodynamic model", "type": "functional"}, "[12]": {"system": "Klebsiella pneumoniae", "assay": "fT>MIC in Klebsiella pneumoniae isolate 375 at 2 gram for every 8 hrs administered as 3 hrs infusion measured over 8-16 hrs in in vitro pharmcodynamic model", "type": "functional"}, "[13]": {"system": "Klebsiella pneumoniae", "assay": "fT>MIC in Klebsiella pneumoniae isolate 354 at 2 gram for every 8 hrs administered as 3 hrs infusion measured over 8-16 hrs in in vitro pharmcodynamic model", "type": "functional", "outline": "as §1"}, "[14]": {"system": "Klebsiella pneumoniae", "assay": "fT>MIC in Klebsiella pneumoniae isolate 353 at 2 gram for every 8 hrs administered as 3 hrs infusion measured over 0-8 hrs in in vitro pharmcodynamic model", "type": "functional, isoalte 353", "outline": "as §1"}, "[15]": {"system": "Pseudomonas aeruginosa", "assay": "fT>MIC in Pseudomonas aeruginosa isolate 762 at 2 gram for every 8 hrs administered as 3 hrs infusion over 24 hrs in in vitro pharmcodynamic model", "type": "functional"}, "[16]": {"system": "Klebsiella pneumoniae", "assay": "fT>MIC in Klebsiella pneumoniae isolate 361 at 2 gram for every 8 hrs administered as 3 hrs infusion over 24 hrs in in vitro pharmcodynamic model", "type": "functional", "outline": "as §1"}, "[17]": {"system": "Pseudomonas aeruginosa", "assay": "fT>MIC in Pseudomonas aeruginosa isolate 1030 at 2 gram for every 8 hrs administered as 3 hrs infusion measured over 0-8 hrs in in vitro pharmcodynamic model", "type": "functional"}, "[18]": {"system": "Pseudomonas aeruginosa", "assay": "fT>MIC in Pseudomonas aeruginosa isolate 988 at 2 gram for every 8 hrs administered as 3 hrs infusion over 24 hrs in in vitro pharmcodynamic model", "type": "functional"}, "[19]": {"system": "Klebsiella pneumoniae", "assay": "fT>MIC in Klebsiella pneumoniae isolate 334 at 2 gram for every 8 hrs administered as 3 hrs infusion over 24 hrs in in vitro pharmcodynamic model", "type": "functional", "outline": "as §1"}},
  "data": [
    {"smiles": "C[C@@H](O)[C@H]1C(=O)N2C(C(=O)O)=C(S[C@@H]3CN[C@H](C(=O)N(C)C)C3)[C@H](C)[C@H]12", "note": "[MEROPENEM]", "values": [
      {"measurement": "log10cfu", "setting": "[1]", "value": ">3"},
      {"measurement": "fT>MIC", "setting": "[2]", "value": 78, "unit": "%"},
      {"measurement": "log10cfu", "setting": "[3]", "value": ">=3"},
      {"measurement": "fT>MIC", "setting": "[4]", "value": 78, "unit": "%"},
      {"measurement": "log10cfu", "setting": "[5]", "value": ">=3"},
      {"measurement": "MIC", "setting": "[6]", "value": 8, "unit": "mg/L"},
      {"measurement": "fT>MIC", "setting": "[7]", "value": 16, "unit": "%"},
      {"measurement": "fT>MIC", "setting": "[8]", "value": 47, "unit": "%"},
      {"measurement": "fT>MIC", "setting": "[9]", "value": 69, "unit": "%"},
      {"measurement": "MIC", "setting": "[10]", "value": 64, "unit": "mg/L"},
      {"measurement": "fT>MIC", "setting": "[11]", "value": 69, "unit": "%"},
      {"measurement": "fT>MIC", "setting": "[12]", "value": 0, "unit": "%"},
      {"measurement": "fT>MIC", "setting": "[13]", "value": 56, "unit": "%"},
      {"measurement": "fT>MIC", "setting": "[14]", "value": 38, "unit": "%"},
      {"measurement": "fT>MIC", "setting": "[15]", "value": 47, "unit": "%"},
      {"measurement": "fT>MIC", "setting": "[16]", "value": 0, "unit": "%"},
      {"measurement": "fT>MIC", "setting": "[17]", "value": 75, "unit": "%"},
      {"measurement": "fT>MIC", "setting": "[18]", "value": 47, "unit": "%"},
      {"measurement": "fT>MIC", "setting": "[19]", "value": 16, "unit": "%"}
    ]}
  ]
}
